Data from publication PMC7723353 (Revista do Instituto de Medicina Tropical de São Paulo, 2020).

Key:
[1] = Cytotoxicity by MTT assay in Vero cells; type: cell-based; conditions: African green monkey, Vero cells (African green monkey kidney)
Outline: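 Vero cells at 2.7 × 10^5 cells/mL in MEM with 5% FBS, held 24 h at 37 °C, 5% CO2. Medium replaced by two-fold serial dilutions of test compound from DMSO stocks, or DMSO; medium-only cell controls. Incubation 4 days at 37 °C, then MTT (5 mg/mL solution) for 4 h. Formazan dissolved in DMSO, absorbance read at 540 nm. CC50 from % viability by regression.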

[2] = tested on: Zika virus (clinical isolate, IMT17); assay: Anti-ZIKV viral plaque reduction assay in Vero cells; type: cell-based; conditions: for EC50: 96 h, read-out: Anti-ZIKV activity EC50; for Selectivity index (SI): ratio between cytotoxicity and antiviral activity (CC50/EC50), Vero cells
Outline: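 ZIKV clinical isolate IMT17 on Vero cells (1.5 × 10^5 cells/well, grown 24 h). Infection at 100 PFU/well for 1 h at 37 °C, 5% CO2, then PBS (pH 7.0) wash. Test compound at several concentrations in 2X MEM, 2% FBS, 50% high-viscosity CMC overlay. Ribavirin positive control; medium and DMSO controls. After 4 days, crystal violet stain; plaque counts give % inhibition, EC50 by non-linear regression; SI = CC50/EC50.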

Structure (SMILES) | CC50 at 4 days [1] [µM] | EC90 ([2]; Zika virus, Vero) [µM] | EC50 ([2]; Zika virus, Vero) [µM] | Selectivity index (SI) [2]
CC(C)c1cc2c(cc1O)[C@@]1(C)CCC[C@@](C)(C=O)[C@@H]1CC2 [Compound 8, 18-oxoferruginol] | 35.1 ± 5.2 | 20.8 ± 3.75 | 2.6 ± 0.07 | 13.51
NC(=O)c1ncn([C@@H]2O[C@H](CO)[C@@H](O)[C@H]2O)n1 [Ribavirin, reference compound] | 2590 | – | 98.5 ± 6.46 | 26.25
